Rows were chosen to be rich in hits. Some 3.4% of all compounds tested hit in one or more screens of this group.
Wee1 stabilizer: human Wee1 degradation inhibition, primary screen | HeLa Luc-Wee1K328M stability, luciferase luminescence; 100% = proteasome inhibitor MG132 effect | AID 1321 | 1.2% of 220,000 active | reporter increase, % at 5 µM;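 active means activation above the mean of all tested compounds plus 3 SD, set per screening run, cut at about 8.8% in these data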;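 further: cells exposed to compound for 20 h before luminescence read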
HMGR II inh: E. faecalis class II HMG-CoA reductase inhibition; purified E. faecalis HMGR, NADPH absorbance 340 nm kinetic; inhibition, % at 10 µM; AID 1066; 0.41% of 190,000 active;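 active means inhibition above a set limit, the median over all tested compounds plus 3 SD, cut at about 9.5% in these data; inconclusive means no clear call, values can overlap the other calls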;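 further: enzyme runs in reverse so mevalonate oxidation gives rising NADPH absorbance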
PHOSPHO1 block: blocks human PHOSPHO1 phosphatase activity; recombinant PHOSPHO1, absorbance phosphatase assay; 1.1% of 290,000 active; inhibition, % at 13.3 µM; Q8TCT1; AID 1565; in the data active means inhibition above about 60%
Target sequence (Q8TCT1 whole entry, looked up): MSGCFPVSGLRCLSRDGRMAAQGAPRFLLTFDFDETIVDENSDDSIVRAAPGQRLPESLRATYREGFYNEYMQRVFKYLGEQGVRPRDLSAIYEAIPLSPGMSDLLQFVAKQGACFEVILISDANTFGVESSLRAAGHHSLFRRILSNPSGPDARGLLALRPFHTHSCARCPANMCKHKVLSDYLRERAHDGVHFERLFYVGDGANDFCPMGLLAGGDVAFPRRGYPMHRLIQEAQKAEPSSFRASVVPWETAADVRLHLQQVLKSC
Runt-SMMHC FRET: inhibitors of human RUNX1 Runt domain binding to CBFb-SMMHC | Q01196+Q13951 | Cerulean-Runt/Venus-CBFb-SMMHC FRET ratio 530/480, 1 h | inhibition, % at 20 µM | 0.74% of 220,000 active | AID 1434;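 active means mean inhibition across duplicate retests at 20 µM reaching about 50%, limit read from the data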;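 further: inhibitors lower the FRET ratio by blocking Runt binding to CBFb-SMMHC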
Runt-CBFb FRET: blocks binding of human RUNX1 Runt domain to CBFb. inhibition, % at 20 µM. Q01196+Q13951. Cerulean-Runt/Venus-CBFb FRET ratio 530/480, 1 h. AID 1496. 0.46% of 220,000 active;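 active means inhibition over about 50% at 20 µM in the single-dose screen, limit read from the data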
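System: Cerulean-labeled Runt domain protein | Quantity: 100 nM of each labeled protein | Schedule: 1 h compound exposure, room temperature | Detection: Fluorescence energy transfer, 422 nm excitation, 530/480 nm emission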
RanGTP-Imp inh: inhibitors of RanGTP-importin-beta interaction, primary screen, biochemical, FRET, CFP-Ran, YFP-importin-beta, homogeneous | inhibition, % (test concentration not listed) | 1.1% of 300,000 active | cell-free CFP-Ran/YFP-importin-beta FRET ratio | AID 2216;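 active means more than half of the replicate wells show a fall in the fluorescence ratio signal beyond about 16%, limit read from the data, passing the limit was not always enough; inconclusive means exactly half of the replicate wells pass the set limit; inactive means fewer than half of replicates pass the limit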
Wee1 degr conf: confirmation of human Wee1 degradation inhibitors. shares compounds with Wee1 stabilizer. HeLa Luc-Wee1K328M degradation, luminescence; vehicle 0%, proteasome-blocked wells 100%. activation, % at 5 µM. 4% of 1,100 active. AID 1410; in the data active means activation above about 8.9%
Of the large screens only hits and unclear results are named; the others gave an inactive call (follow-up assays come after a bar, where shown).

N#Cc1c(NC(=S)NC(=O)c2ccccc2)sc2c1CCC2	none
CC1=C(C(=O)OCC2CCCO2)C(c2ccc(O)cc2)NC(=O)N1 (centres undefined)	none
O=C(Nc1nc2ccccc2[nH]1)c1cccs1	Wee1 stabilizer 12.3 | Wee1 degr conf inactive
O=C1NC(=O)c2cc(NC(=O)C3CCCO3)ccc21 (centres undefined)	Wee1 stabilizer 16 | Wee1 degr conf inactive
O=C1/C(=C\c2ccc(O)c(O)c2)C(c2ccccc2)=NN1c1ccccc1	Wee1 stabilizer 11 | Wee1 degr conf inactive
O=C(Nc1ccc(C(=O)NCc2ccccc2)cc1)C1=CSCCO1	none (no result: Wee1 stabilizer, HMGR II inh, Runt-SMMHC FRET, Runt-CBFb FRET)
O=C(NC(=S)Nc1ccc(Br)cc1)C1CCC1	none (no result: Wee1 stabilizer, HMGR II inh, Runt-SMMHC FRET, Runt-CBFb FRET)
C=CCC1(CC=C)CCCN1C(=O)c1cc(COc2ccc(C)nc2)on1	none (no result: Wee1 stabilizer, HMGR II inh, Runt-SMMHC FRET, Runt-CBFb FRET)
CC(=O)c1ccc(N=Nc2ccc(C)cc2)cc1	Wee1 stabilizer 23.7, RanGTP-Imp inh inconclusive | Wee1 degr conf inactive
O=Cc1cn(-c2ccccc2)nc1-c1cc2c(ccc3ccccc32)oc1=O	none (no result: RanGTP-Imp inh)
CC(NC(=O)COC(=O)C1CSC2(C)CCC(=O)N12)C12CC3CC(CC(C3)C1)C2 (centres undefined)	Wee1 stabilizer 12.2 | Wee1 degr conf inactive
Cc1cc(C)n(Cc2ccc(C(=O)NCc3ccco3)o2)n1	none
Cc1ccc(C)c(S(=O)(=O)Nc2ccc(O)cc2)c1	none
CCOC(=O)CC(NC(=O)Cn1nnc(-c2ccccc2C)n1)c1ccc(OC)cc1 (centres undefined)	Wee1 stabilizer 12 | Wee1 degr conf inactive
O=C(c1cccc([N+](=O)[O-])c1)c1ccc2c(c1)C(=O)N(c1c[nH]c(=O)[nH]c1=O)C2=O	none
CCOC(=O)CC(NC(=O)c1ccc(C)cc1)c1ccc(C)cc1 (centres undefined)	Wee1 stabilizer 14 | Wee1 degr conf inactive
CCCc1nc2oc3c(NCCN(C)C)ncnc3c2c2c1CCCC2	none
Cc1cccn2c1nc(=S)n2C(=O)c1ccco1	Wee1 stabilizer 12 | Wee1 degr conf 10
Cc1ccc(S(=O)(=O)C2(C(=O)Nc3ccc(C(C)C)cc3)CC2)cc1	none
NC(N)=NS(=O)(=O)c1ccc(N)cc1	Wee1 stabilizer 11 | Wee1 degr conf inactive
COc1ccccc1C1SCCN1S(C)(=O)=O (centres undefined)	Wee1 stabilizer 21 | Wee1 degr conf inactive
COc1ccc(NC(=O)c2ccc(Cl)c(NC(=O)c3ccncc3)c2)cc1	Wee1 stabilizer 12 | Wee1 degr conf inactive
Cc1ccc(NC(=O)Nc2cccs2)c(Cl)c1	none
CCCCN(C(=O)CN1C(=O)C2CCCCC2C1=O)c1c(N)n(CCCC)c(=O)[nH]c1=O (centres undefined)	none (no result: Wee1 stabilizer, HMGR II inh, PHOSPHO1 block, Runt-SMMHC FRET, Runt-CBFb FRET)
COC(=O)c1cc(NC(=O)c2cc(-c3ccc(OC)cc3)oc2C(F)(F)F)ccc1N1CCOCC1	Wee1 stabilizer 12 (no result: HMGR II inh) | Wee1 degr conf inactive
O=C(O)c1ccc(OCc2cn3ccccc3n2)cc1	none (no result: HMGR II inh)
Cc1ccc(S(=O)(=O)N2CCCCC2)cc1C(=O)Nc1cccnc1	Wee1 stabilizer 18 (no result: HMGR II inh) | Wee1 degr conf inactive
O=C(OCC(=O)c1ccc(Cl)cc1Cl)c1cnccn1	none (no result: Wee1 stabilizer, HMGR II inh, Runt-SMMHC FRET, Runt-CBFb FRET)
Cc1cccc(C)c1OCC(=O)NCc1ccccc1	none (no result: Wee1 stabilizer, HMGR II inh, Runt-SMMHC FRET, Runt-CBFb FRET)
Cc1cc(C)c2c(C)c(C(=O)Nc3c(C)n(C)n(-c4ccccc4)c3=O)oc2c1	none
COc1ccc(C(=O)Nc2cccc(C)c2)cc1	Wee1 stabilizer 12 | Wee1 degr conf inactive
O=C(OCC(=O)c1ccccc1Cl)c1cnccn1	Wee1 stabilizer 12.2 | Wee1 degr conf inactive
Cc1cccc(NC(=O)CSc2nnc(Cc3ccccc3)o2)c1	RanGTP-Imp inh inconclusive
Cc1cc(NC(=O)c2ccc3c(c2)OCO3)no1	none
C(=C\c1nnc2c3ccccc3ncn12)/c1ccccc1	Wee1 stabilizer 12 | Wee1 degr conf inactive
Cc1nc(NC(=O)c2ccc3c(c2)OCO3)ccc1Br	Wee1 stabilizer 19 | Wee1 degr conf inactive
CC(C)(C)NC(=O)COC(=O)/C=C/c1ccc(F)cc1	none
CCOc1ccc(S(=O)(=O)N2CCCCC2)cc1NC(=O)Cc1cccs1	none (no result: Wee1 stabilizer, HMGR II inh, PHOSPHO1 block, Runt-SMMHC FRET, Runt-CBFb FRET)

Bioassay records from PubChem.
